Activity calls are given as the source filed them.
Assays:
[1] = biological target: Kappa-type opioid receptor (Mus musculus, UniProt P33534); experiment: Displacement of [3H]-diprenorphine from mouse KOR expressed in CHO cell membranes by competitive radioligand binding assay
How it was run: (§1)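 30 μg CHO membrane protein incubated with radioligand and varying competitor in TME buffer (50 mM Tris, 3 mM MgCl2, 0.2 mM EGTA, pH 7.4). Bound ligand separated by filtration. […] IC50 from Hill plots, converted to Ki by Cheng–Prusoff.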

[2] = biological target: Delta-type opioid receptor (Mus musculus, UniProt P32300); experiment: Displacement of [3H]-diprenorphine from mouse DOR expressed in CHO cell membranes by competitive radioligand binding assay; how it was run: as §1
[3] = biological target: Mu-type opioid receptor (Mus musculus) (UniProt P42866); experiment: Antagonist activity at mouse MOR expressed in CHO cell membranes assessed as inhibition of DAMGO-stimulated [35S]GTPgammaS binding after 90 mins relative to DAMGO; type: functional
Mus musculus [4] = experiment: In vivo antagonist activity at MOR in Swiss Webster mouse assessed reduction in morphine-induced antinociceptive effect by measuring morphine MPE at 10 mg/kg, sc preincubated for 5 mins followed by morphine addition and measured after 20 min post morphine challenge by tail immersion test relative to control; type: functional
How it was run: (§2)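 Male Swiss Webster mice, 5 per group. […] Baseline latency 2–4 s, 10 s cutoff. %MPE calculated per mouse. AD50 by least-squares linear regression, 95% CI by Bliss method.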

Mus musculus [5] = experiment: In vivo antagonist activity at MOR in sc dosed Swiss Webster mouse assessed reduction in morphine-induced antinociceptive effect by measuring morphine MPE preincubated for 5 mins followed by morphine addition and measured after 20 min post morphine challenge by tail immersion test; type: functional; how it was run: as §2
Mus musculus [6] = experiment: Induction of withdrawal symptoms in morphine-pelleted Swiss Webster mouse model assessed as dog shakes at 10 mg/kg, sc measured after 72 hrs […] for 20 mins; type: organism-based; conditions: in vivo
How it was run: (§3)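 Withdrawal precipitated 72 h after implantation by sc compound, after 30 min habituation to an open Plexiglas chamber. Wet dog shakes, escape jumps and paw tremors counted over 20 min, five mice per group. Naloxone 1 mg/kg sc as reference.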

Mus musculus [7] = experiment: Induction of withdrawal symptoms in morphine-pelleted Swiss Webster mouse model assessed as escape jumps at 10 mg/kg, sc measured after 72 hrs […] for 20 mins; type: organism-based; conditions: in vivo; how it was run: as §3
Mus musculus [8] = experiment: Induction of withdrawal symptoms in morphine-pelleted Swiss Webster mouse model assessed as paw tremors […] at 10 mg/kg, sc measured after 72 hrs […] for 20 mins; type: organism-based; conditions: in vivo; how it was run: as §3
Mus musculus [9] = experiment: Induction of withdrawal symptoms in morphine-pelleted Swiss Webster mouse model assessed as dog shakes at 50 to 100 mg/kg, sc measured after 72 hrs […] for 20 mins; type: organism-based; conditions: in vivo; how it was run: as §3
Mus musculus [10] = experiment: Induction of withdrawal symptoms in morphine-pelleted Swiss Webster mouse model assessed as paw tremors […] at 50 to 100 mg/kg, sc measured after 72 hrs […] for 20 mins; type: organism-based; conditions: in vivo; how it was run: as §3
Mus musculus [11] = experiment: Induction of withdrawal symptoms in morphine-pelleted Swiss Webster mouse model assessed as escape jumps at 50 mg/kg, sc measured after 72 hrs […] for 20 mins; type: organism-based; conditions: in vivo; how it was run: as §3
Mus musculus [12] = experiment: Induction of withdrawal symptoms in morphine-pelleted Swiss Webster mouse model assessed as dog shakes at 1 mg/kg, sc measured after 72 hrs […] for 20 mins; type: organism-based; conditions: in vivo; how it was run: as §3
Mus musculus [13] = experiment: Induction of withdrawal symptoms in morphine-pelleted Swiss Webster mouse model assessed as escape jumps at 1 mg/kg, sc measured after 72 hrs […] for 20 mins; type: organism-based; conditions: in vivo; how it was run: as §3
Mus musculus [14] = experiment: Induction of withdrawal symptoms in morphine-pelleted Swiss Webster mouse model assessed as paw tremors […] at 1 mg/kg, sc measured after 72 hrs […] for 20 mins; type: organism-based; conditions: in vivo; how it was run: as §3
Mu-type opioid receptor [15] = biological target: T1, Mu-type opioid receptor (Mus musculus, UniProt P42866); experiment: Displacement of [3H]-naloxone from mouse MOR expressed in CHO cell membranes by competitive radioligand binding assay; how it was run: as §1
Mus musculus [16] = species: Mus musculus; experiment: Selectivity ratio of Ki for mouse DOR expressed in CHO cell membranes to Ki for mouse MOR expressed in CHO cell membranes; type: cell-based
How it was run: (§4)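 Ratio of Ki values from competition binding: 30 μg CHO membranes in TME pH 7.4, filtration. IC50 converted to Ki by Cheng–Prusoff.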

Mus musculus [17] = species: Mus musculus; experiment: Selectivity ratio of Ki for mouse KOR expressed in CHO cell membranes to Ki for mouse MOR expressed in CHO cell membranes; type: cell-based; how it was run: as §4
Mu-type opioid receptor [18] = biological target: T1, Mu-type opioid receptor; experiment: Antagonist activity at mouse MOR expressed in CHO cell membranes assessed as inhibition of DAMGO-stimulated [35S]GTPgammaS binding after 90 mins; type: functional
Mus musculus [19] = experiment: Antinociceptive activity in Swiss Webster mouse at 10 mg/kg, sc measured after 20 min post dose by tail immersion test; type: functional, organism-based
How it was run: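 Male Swiss Webster mice, 7–8 weeks, 5 per group. Compound given sc, tail immersed in 56 ± 0.1 °C water 20 min later. Only mice with baseline latency of 2–4 s were used. 10 s cutoff. %MPE = [(test – control)/(10 – control)] × 100.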

Mus musculus [20] = experiment: Induction of withdrawal symptoms in morphine-pelleted Swiss Webster mouse model assessed as dog shakes at 5 mg/kg, sc measured after 72 hrs […] for 20 mins; type: organism-based; conditions: in vivo; how it was run: as §3
Mus musculus [21] = experiment: Induction of withdrawal symptoms in morphine-pelleted Swiss Webster mouse model assessed as escape jumps at 5 mg/kg, sc measured after 72 hrs […] for 20 mins; type: organism-based; conditions: in vivo; how it was run: as §3
Mus musculus [22] = experiment: Induction of withdrawal symptoms in morphine-pelleted Swiss Webster mouse model assessed as paw tremors […] at 5 mg/kg, sc measured after 72 hrs […] for 20 mins; type: organism-based; conditions: in vivo; how it was run: as §3

Question: With CCc1cnccc1C(=O)N[C@@H]1CC[C@@]2(O)[C@H]3Cc4ccc(O)c5c4[C@@]2(CCN3CC2CC2)[C@H]1O5 as the compound, how does the Ki [1] read?
Answer: 9.18 nM

Question: What about the Ki [2] of the same compound?
Answer: 42.9 nM

Question: And the Emax [3]?
Answer: 41.6%

Question: And the inhibition (Mus musculus [4])?
Answer: inactive

Question: With COC(=O)c1cnccc1C(=O)N[C@@H]1CC[C@@]2(O)[C@H]3Cc4ccc(O)c5c4[C@@]2(CCN3CC2CC2)[C@H]1O5 as the compound, how does the Ki [1] read?
Answer: 11.7 nM

Question: And the Ki [2]?
Answer: 137 nM

Question: What about the Emax [3] of the same compound?
Answer: 29.2%

Question: What about the inhibition (Mus musculus [4]) of the same compound?
Answer: inactive

Question: What does the source list for CC(C)Cc1cnccc1C(=O)N[C@@H]1CC[C@@]2(O)[C@H]3Cc4ccc(O)c5c4[C@@]2(CCN3CC2CC2)[C@H]1O5?
Answer: Ki [1]: 75.6 nM; Ki [2]: 149 nM; Emax [3]: 27.3%; inhibition (Mus musculus [4]): inactive

Question: O=C(N[C@@H]1CC[C@@]2(O)[C@H]3Cc4ccc(O)c5c4[C@@]2(CCN3CC2CC2)[C@H]1O5)c1ccncc1F was tested. Which Ki [1] did it give?
Answer: 4.8 nM

Question: And the Ki [2]?
Answer: 157 nM

Question: And the inhibition in vivo at 10 mg/kg (Mus musculus [4])?
Answer: 6.2%

Question: And the ED50 (Mus musculus [5])?
Answer: 2.82 mg/kg

Question: And the Activity (Mus musculus [6])?
Answer: Non-Toxic

Question: What about the Activity (Mus musculus [7]) of the same compound?
Answer: Non-Toxic

Question: What about the Activity (Mus musculus [8]) of the same compound?
Answer: Non-Toxic

Question: And the Activity (Mus musculus [9])?
Answer: Non-Toxic

Question: And the Activity (Mus musculus [10])?
Answer: Toxic

Question: What about the Activity (Mus musculus [11]) of the same compound?
Answer: Non-Toxic

Question: What does the source list for C=CCN1CC[C@]23c4c5ccc(O)c4O[C@H]2C(=O)CC[C@@]3(O)[C@H]1C5 [NALOXONE]?
Answer: Activity (Mus musculus [12]): Toxic; Activity (Mus musculus [13]): Toxic; Activity (Mus musculus [14]): Toxic

Question: Which Ki [1] does the source give for O=C(N[C@@H]1CC[C@@]2(O)[C@H]3Cc4ccc(O)c5c4[C@@]2(CCN3CC2CC2)[C@H]1O5)c1ccncc1C1CCCCC1 here?
Answer: 3.32 nM

Question: And the Ki [2]?
Answer: 11.2 nM

Question: And the Emax [3]?
Answer: 51.6%

Question: What about the inhibition (Mus musculus [4]) of the same compound?
Answer: inactive

Question: What does the source list for O=C(N[C@@H]1CC[C@@]2(O)[C@H]3Cc4ccc(O)c5c4[C@@]2(CCN3CC2CC2)[C@H]1O5)c1ccncc1C(F)(F)F?
Answer: Ki (Mu-type opioid receptor [15]): 0.43 nM; Ki [1]: 12.5 nM; Ki [2]: 61.8 nM; Ratio Ki (Mus musculus [16]): 144; Ratio Ki (Mus musculus [17]): 29.1; EC50 (Mu-type opioid receptor [18]): 1.38 nM; Emax [3]: 31.9%; inhibition (Mus musculus [4]): inactive

Question: For O=C(O)c1cnccc1C(=O)N[C@@H]1CC[C@@]2(O)[C@H]3Cc4ccc(O)c5c4[C@@]2(CCN3CC2CC2)[C@H]1O5, which Ki (Mu-type opioid receptor [15]) is on record?
Answer: 0.76 nM

Question: What about the Ki [1] of the same compound?
Answer: 2.43 nM

Question: What about the Ki [2] of the same compound?
Answer: 55.6 nM

Question: What about the Ratio Ki (Mus musculus [16]) of the same compound?
Answer: 73.2

Question: And the Ratio Ki (Mus musculus [17])?
Answer: 3.2

Question: What about the EC50 (Mu-type opioid receptor [18]) of the same compound?
Answer: 1.83 nM

Question: What about the Emax [3] of the same compound?
Answer: 29.3%

Question: What about the inhibition (Mus musculus [4]) of the same compound?
Answer: inactive

Question: Which results are given for O=C(N[C@@H]1CC[C@@]2(O)[C@H]3Cc4ccc(O)c5c4[C@@]2(CCN3CC2CC2)[C@H]1O5)c1ccncc1C1CCCC1?
Answer: Ki [1]: 8.16 nM; Ki [2]: 34 nM; inhibition (Mus musculus [4]): inactive

Question: Which Ki [1] does the source give for O=C(N[C@@H]1CC[C@@]2(O)[C@H]3Cc4ccc(O)c5c4[C@@]2(CCN3CC2CC2)[C@H]1O5)c1ccncc1[N+](=O)[O-] here?
Answer: 4.46 nM

Question: What about the Ki [2] of the same compound?
Answer: 95.6 nM

Question: And the Emax [3]?
Answer: 39.1%

Question: What about the inhibition (Mus musculus [4]) of the same compound?
Answer: inactive

Question: Which results are given for N#Cc1cnccc1C(=O)N[C@@H]1CC[C@@]2(O)[C@H]3Cc4ccc(O)c5c4[C@@]2(CCN3CC2CC2)[C@H]1O5?
Answer: Ki [1]: 2.74 nM; Ki [2]: 46.3 nM; Emax [3]: 26.1%; Activity (Mus musculus [19]): inactive; inhibition in vivo at 10 mg/kg (Mus musculus [4]): 7.8%; ED50 (Mus musculus [5]): 1.75 mg/kg; inhibition (Mus musculus [5]): Dose-dependent effect; Activity (Mus musculus [12]): Non-Toxic; Activity (Mus musculus [13]): Non-Toxic; Activity (Mus musculus [20]): Toxic; Activity (Mus musculus [21]): Toxic; Activity (Mus musculus [22]): Toxic

Question: With O=C(N[C@@H]1CC[C@@]2(O)[C@H]3Cc4ccc(O)c5c4[C@@]2(CCN3CC2CC2)[C@H]1O5)c1ccncc1C1CCCCCC1 as the compound, how does the Ki [1] read?
Answer: 5.16 nM

Question: And the Ki [2]?
Answer: 15 nM

Question: And the Emax [3]?
Answer: 48.3%

Question: And the inhibition (Mus musculus [4])?
Answer: inactive

Question: Which results are given for O=C(N[C@@H]1CC[C@@]2(O)[C@H]3Cc4ccc(O)c5c4[C@@]2(CCN3CC2CC2)[C@H]1O5)c1ccncc1-c1ccccc1?
Answer: Ki [1]: 3.42 nM; Ki [2]: 44.8 nM; Emax [3]: 44.4%; inhibition (Mus musculus [4]): inactive
